# Columns and labels:
# [1] = tested on: dengue virus type 2; test: Antiviral activity against Dengue virus 2 infected in BHK-D2RepT cells assessed as reduction in viral replication incubated for 48 hrs by luciferase reporter replicon-based assay; format: functional, organism-based
# Procedure, shortened: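 Cells used were BHK-D2RepT: BHK carrying a DENV-2 (New Guinea C) firefly-luciferase replicon, maintained in DMEM/10% FBS/200 μg/mL G418. Seeded at 5×10⁴ cells/well for 24 h, then exposed to compound for 48 h (DMSO <0.2%). Medium was replaced before the Bright-Glo luciferase read. Triplicate wells with six control wells. IC50 is the concentration giving 50% of control luciferase signal; mean of three independent experiments.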
# [2] = Selectivity index, ratio of CC50 for BHK cells to IC50 for Dengue virus 2 infected in BHK-D2RepT cells; format: functional
# Procedure, shortened: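 Selectivity index = CC50 / IC50. CC50 is from the 48 h MTT assay in nontransfected BHK cells; IC50 is from the 48 h luciferase read in BHK-D2RepT replicon cells, 96-well format.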
# [3] = Cytotoxicity against BHK cells incubated for 48 hrs by MTT assay; format: cell-based, Mesocricetus auratus; conditions: hamster
# Procedure, shortened: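 Nontransfected BHK cells, about 5×10⁴ per well, were treated the next day with various compound concentrations for 48 h. Viability was measured by MTT. CC50 is the concentration giving 50% of control cell number; mean of three independent experiments.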
# [4] = (§1) Inhibition of Dengue virus 2 NS2B-NS3 protease preincubated for 15 mins before Dabcyl- Lys-Gln-Arg-Arg-Gly-Arg-Ile-Glu-Edans substrate addition by fluorimetric assay; parameters: species or system dengue virus type 2
# [5] = tested on: dengue virus type 2; test: Inhibition of Dengue virus 2 NS2B-NS3 protease at 100 uM preincubated for 15 mins before Dabcyl- Lys-Gln-Arg-Arg-Gly-Arg-Ile-Glu-Edans substrate addition by fluorimetric assay
# [6] = tested on: dengue virus type 2; test: Inhibition of Dengue virus 2 NS2B-NS3 protease at 25 uM preincubated for 15 mins before substrate addition
# [7] = tested on: dengue virus type 2; test: Inhibition of Dengue virus 2 NS2B-NS3 protease at 12.5 uM preincubated for 15 mins before substrate addition
# [8] = tested on: dengue virus type 2; test: as §1
# [9] = tested on: dengue virus type 2; test: Inhibition of Dengue virus 2 NS2B-NS3 protease at 50 uM preincubated for 15 mins before substrate addition
Compound,IC50 [4] [µM],inhibition [5] [%],also measured
O=C(N/N=C\CCc1ccccc1)c1cc(/C=N/Nc2cccc(C(F)(F)F)c2)nc2ccccc12,> 100,20.9,–
O=C(NCCCCc1ccccc1)c1cc(/C=N/Nc2cccc(Br)c2)nc2ccccc12,> 100,30.6,–
Oc1c(/C=N/Nc2nc3ccccc3[nH]2)cccc1/C=N/Nc1nc2ccccc2[nH]1,> 100,31.9,–
O=C(N/N=C\C=C\c1ccccc1)c1cc(/C=N/Nc2cccc(C(F)(F)F)c2)nc2ccccc12,> 100,27.4,–
NS(=O)(=O)c1ccc(N/N=C/c2cc(C(=O)NCCCCc3ccccc3)c3ccccc3n2)cc1,> 100,29.4,–
COc1cc(/C=C/C(=O)CC(=O)/C=C/c2ccc(O)c(OC)c2)ccc1O [CURCUMIN],–,–,IC50 [1]: 4.2 µM; Ratio CC50/IC50 [2]: 3.5; CC50 at 48 h [3]: 14.8 µM
COc1c(C)c2c(c(O)c1C/C=C(\C)CCC(=O)O)C(=O)OC2 [MYCOPHENOLIC ACID],–,–,IC50 [1]: 0.7 µM; Ratio CC50/IC50 [2]: 2.7; CC50 at 48 h [3]: 1.9 µM
CCOC(=O)c1cc(/C=N\NC(N)=S)c(O)c(/C=N\NC(N)=S)c1,> 100,24.4,–
O=C(NCCCc1ccccc1)c1cc(/C=N/Nc2cccc(Br)c2)nc2ccccc12,> 100,24.2,–
CCNC(=S)N/N=C\c1cc(C(=O)OCC)cc(/C=N\NC(=S)NCC)c1O,> 100,28.2,–
O=C(CCCC(=O)/C(=C\c1ccc2c(c1)OCO2)CC(=O)c1ccccc1)OCCCl,242,–,–
COc1ccc(-c2csc(N3N=C(c4ccc([N+](=O)[O-])cc4)/C(=N\Nc4ccc(C(N)=O)cc4)C3=O)n2)cc1,220,–,–
O=C(NCCCc1ccccc1)c1cc(/C=N/Nc2cccc(Cl)c2)nc2ccccc12,> 100,32.1,–
CCOC(=O)c1cc(/C=N/N2C(=O)c3ccccc3C2=O)c(O)c(/C=N/N2C(=O)c3ccccc3C2=O)c1,> 100,28,–
CCOC(=O)c1cc(/C=N/NC(=O)Nc2ccccc2)c(O)c(/C=N/NC(=O)Nc2ccccc2)c1,> 100,44.1,–
NS(=O)(=O)c1ccc(N/N=C/c2cc(C(=O)N/N=C\Cc3ccccc3)c3ccccc3n2)cc1,> 100,31.1,–
CCOC(=O)c1cc(/C=N/NC(=O)c2ccc3c(c2)OCO3)c(O)c(/C=N/NC(=O)c2ccc3c(c2)OCO3)c1,> 100,35.4,–
NS(=O)(=O)c1ccc(N/N=C/c2cc(C(=O)NCCCc3ccccc3)c3ccccc3n2)cc1,> 100,20.6,–

# Second part, led by results:
IC50 [4] [µM],inhibition [5] [%],Compound,also measured
22,–,O=C(N/N=C\C=C\c1ccccc1)c1cc(/C=N/Nc2cccc([N+](=O)[O-])c2)nc2ccccc12,IC50 [1]: 74.9 µM; Ratio CC50/IC50 [2]: 0.3; CC50 at 48 h [3]: 25 µM
7.46,–,NS(=O)(=O)c1ccc(N/N=C/c2cc(C(=O)N/N=C\C=C\c3ccccc3)c3ccccc3n2)cc1,inhibition [6]: 37.1%; inhibition [7]: 21.4%; inhibition [8]: Dose-dependent effect; inhibition [9]: 63.3%
7.83,–,NS(=O)(=O)c1ccc(N/N=C/c2cc(C(=O)N/N=C/c3cccc(O)c3)c3ccccc3n2)cc1,–
35.3,–,O=C(O)c1cccc(N/N=C/c2cc(C(=O)NCCCCc3ccccc3)c3ccccc3n2)c1,IC50 [1]: 11 µM; Ratio CC50/IC50 [2]: 4.5; CC50 at 48 h [3]: 49.7 µM
29.5,–,CCOC(=O)c1cc(/C=N/Nc2nc3ccccc3[nH]2)cc(/C=N/Nc2nc3ccccc3[nH]2)c1,–
14.6,–,CCOC(=O)c1cc(/C=N/Nc2ccc([N+](=O)[O-])cc2)c(O)c(/C=N/Nc2ccc([N+](=O)[O-])cc2)c1,–
28.1,–,O=C(N/N=C\Cc1ccccc1)c1cc(/C=N/Nc2cccc(Cl)c2)nc2ccccc12,IC50 [1]: 61.3 µM; Ratio CC50/IC50 [2]: 0.3; CC50 at 48 h [3]: 19.7 µM
9.45,–,O=C(N/N=C\Cc1ccccc1)c1cc(/C=N/Nc2cccc(Br)c2)nc2ccccc12,IC50 [1]: 24.7 µM; Ratio CC50/IC50 [2]: >4.1; CC50 at 48 h [3]: > 100 µM
19.9,–,O=C(N/N=C\CCc1ccccc1)c1cc(/C=N/Nc2cccc(Br)c2)nc2ccccc12,–
39.5,–,CCOC(=O)c1cc(/C=N/Nc2ccc(C(C)C)cc2)c(O)c(/C=N/Nc2ccc(C(C)C)cc2)c1,IC50 [1]: 8 µM; Ratio CC50/IC50 [2]: 3.7; CC50 at 48 h [3]: 29.7 µM
19.8,–,O=C(N/N=C\Cc1ccccc1)c1cc(/C=N/Nc2cccc(C(F)(F)F)c2)nc2ccccc12,IC50 [1]: 73.4 µM; Ratio CC50/IC50 [2]: 0.2; CC50 at 48 h [3]: 16.4 µM
13.1,–,CCOC(=O)c1cc(/C=N/Nc2nc3ccccc3[nH]2)c(O)c(/C=N/Nc2nc3ccccc3[nH]2)c1,IC50 [1]: 35.9 µM; Ratio CC50/IC50 [2]: 0.4; CC50 at 48 h [3]: 12.6 µM; inhibition [8]: Dose-dependent effect
14.3,–,O=C(N/N=C\C=C\c1ccccc1)c1cc(/C=N/Nc2cccc(Cl)c2)nc2ccccc12,–
36,–,NS(=O)(=O)c1ccc(N/N=C/c2cc(C(=O)N/N=C\CCc3ccccc3)c3ccccc3n2)cc1,–
41.2,–,O=C(O)c1cccc(N/N=C/c2cc(C(=O)NCCCc3ccccc3)c3ccccc3n2)c1,IC50 [1]: 30.9 µM; Ratio CC50/IC50 [2]: 2.1; CC50 at 48 h [3]: 64.3 µM
29,–,O=C(N/N=C/CCc1ccccc1)c1cc(/C=N/Nc2cccc(Cl)c2)nc2ccccc12,–
48.6,–,CCOC(=O)c1cc(C)c(O)c(/C=N/Nc2nc3ccccc3[nH]2)c1,–

# From ChEMBL document CHEMBL2163279, “Discovery of novel small molecule inhibitors of dengue viral NS2B-NS3 protease using virtual screening and scaffold hopping” (J Med Chem, 2012)
